Results as given in PMC3351161 (Nucleic Acids Research, 2012).
Substitutions are numbered along the chain they refer to. Names and notes keep the numbering of the source.

Assays:
Mdc1–FHA domain = test: Detection of proposed partners in Mdc1–FHA pull-down / co-immunoprecipitation; assay type: binding, human; details: for detection in fraction pulled down by Mdc1–FHA domain: mass spectrometry; for detection by western blot in Mdc1–FHA pull-down / co-IP: U2OS, 10 Gy IR or untreated
[1] = tested on: Strep-tagged Mdc1–FHA domain (amino acids 1–154); test: SILAC pull-down of Mdc1–FHA interaction partners, −IR versus +IR; assay type: binding, human; details: 10 Gy IR
Procedure, shortened: (§1)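 U2OS cells stably carry a doxycycline-inducible, C-terminally Strep-tagged FHA domain (aa 1–154) or empty plasmid. They are SILAC-labelled (Lys0/Arg0, Lys4/Arg6, Lys8/Arg10) in dialyzed FBS, induced 16 h, then given 10 Gy IR for 30 min. Lysis in pH 7.5 Tris/NP-40 buffer with phosphatase and protease inhibitors, Strep-Tactin capture, pooled eluates on 4–20% SDS-PAGE, in-gel trypsin digestion. Analysis by nano-LC Orbitrap Velos MS and MaxQuant (FDR <1%). Read-out is normalized log2 SILAC ratios; 1:1:1 ratios count as background binders.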

[2] = tested on: Mdc1–FHA WT and T4A mutant domains; test: SILAC pull-down, wild-type versus T4A Mdc1–FHA domain after IR; assay type: binding, human; details: IR-treated cells
Procedure, shortened: as §1

Mdc1 M-1, 1-124 = Mdc1 M-1, 1-124 (UniProt Q14676); test: peptide pull-down of purified GST fragment; details: reference: unphosphorylated peptide; sites T4
Mdc1 FHA domain = Mdc1 FHA domain (UniProt Q14676); test: ITC; details: reference: non-phosphorylated Thr-4 peptide; sites T4
[3] = tested on: Mdc1 Thr-4 / Thr-98 phosphorylation; test: MS quantitation of Mdc1–FHA phosphorylation site occupancy; assay type: cell-based, human
[4] = tested on: immunoprecipitated human ATM; test: In vitro ATM kinase assay of recombinant Mdc1 fragments; assay type: biochemical; details: 0.5 mM ATP, γ-[32P]ATP, 30 min at 30°C, autoradiography
Myc-tagged Mdc1 (1–800) = test: Co-immunoprecipitation of Flag- and Myc-tagged Mdc1; assay type: cell-based, human; details: transiently transfected 293T cells, anti-Flag IP, anti-Myc immunoblot
Procedure, shortened: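 Human Mdc1 residues 1–800, C-terminally tagged with HA/FLAG or Myc, in a pcDNA3.1(+) vector. HEK 293T cells grown in D-MEM with 10% FCS and streptomycin/penicillin (100 U/ml). Transfected with FuGene 6 or calcium phosphate. Immunoprecipitation on anti-FLAG M2 affinity gel; Myc-tagged partner detected by immunoblot with rabbit polyclonal c-Myc antibody.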

ATM: ataxia telangiectasia-mutated kinase
detection in fraction pulled down by Mdc1–FHA domain (Mdc1–FHA domain): could not detect peptides
detection by western blot in Mdc1–FHA pull-down / co-IP (Mdc1–FHA domain): unable to detect

Chk2: DNA damage kinase
detection in fraction pulled down by Mdc1–FHA domain (Mdc1–FHA domain): could not detect peptides
detection by western blot in Mdc1–FHA pull-down / co-IP (Mdc1–FHA domain): unable to detect

DDB1- and Cul4-associated factor 1 [DCAF1]
decrease of interaction with the MDC1–FHA domain in the presence of DNA damage [1]: > 2.5 fold

DNA damage binding protein 1 [DDB1]
decrease of interaction with the MDC1–FHA domain in the presence of DNA damage [1]: > 2.5 fold

MDC1: endogenous Mdc1 as interaction partner of its own FHA domain
interaction with wild-type compared to T4A FHA domain (in words) [2]: interacts with the wild-type fragment

Mdc1 1-12 (from UniProt Q14676) pThr-4 peptide
binding against the reference (Mdc1 M-1, 1-124): stronger

Mdc1 Thr-4 motif peptide (from UniProt Q14676) pThr-4 peptide
binding against the reference (Mdc1 FHA domain): stronger

B1: Mdc1-FHA domain: C-terminally Strep-tagged Mdc1-FHA domain (amino acids 1–154) (protein)
chain: NVEPVGRLHIFSGAHGPEKDFPLHLGKNVVGRMPDCSVALPFPSISKQHAEIEILAWDKAPILRDCGSLNGTQILRPPKVLSPGVSHRLRDQELILFADLLCQYHRLDVSLP
modifications: left off: GST, end not stated, cleaved
Thr-98 phosphorylation ([3]; MS of tryptic peptide): no phosphorylated form was evident
occupancy rate of phosphorylated Thr-4, after irradiation ([3]; SILAC and extracted ion chromatogram quantitation, after irradiation): 61.5%
occupancy rate of phosphorylated Thr-4, before irradiation ([3]; SILAC and extracted ion chromatogram quantitation, not irradiated): 18.6%

B2: M-4: GST-fusion Mdc1 fragment M-4 (amino acids 531–770) (protein, UniProt Q14676 531-770, looked up, fragment)
chain: PGSAIIHIKKHQVSVEGTNQTDVKAVGGPAKLLVVSLEEAWPLHGDCETDAEEGTSLTASVVADVRKSQLPAEGDAGAEWAAAVLKQERAHEVGAQGGPPVAQVEQDLPISRENLTDLVVDTDTLGESTQPQREGAQVPTGREREQHVGGTKDSEDNYGDSEDLDLQATQCFLENQGLEAVQSMEDEPTQAFMLTPPQELGPSHCSFQTTGTLDEPWEVLATQPFCLRESEDSETQPFDT
modifications: GST fusion
phosphorylation by ATM in vitro [4]: ATM only phosphorylated fragment M-1 (amino acids 1–124) and fragment M-4 (amino acids 531–770)

B3: M-1: GST-fusion Mdc1 fragment M-1 (amino acids 1–124) (protein, UniProt Q14676 1-124, looked up, fragment)
chain: MEDTQAIDWDVEEEEETEQSSESLRCNVEPVGRLHIFSGAHGPEKDFPLHLGKNVVGRMPDCSVALPFPSISKQHAEIEILAWDKAPILRDCGSLNGTQILRPPKVLSPGVSHRLRDQELILFA
modifications: GST fusion
phosphorylation by ATM in vitro [4]: ATM only phosphorylated fragment M-1 (amino acids 1–124) and fragment M-4 (amino acids 531–770)

B4: M-1 T4A: M-1 point mutation altering Thr-4 to Ala (protein, UniProt Q14676 1-124, looked up, variant T4A)
chain: B3 chain with T4A
modifications: GST fusion
phosphorylation by ATM in vitro [4]: could no longer be phosphorylated by ATM in vitro

B5: Rad51: repair protein (protein)
chain: MAMQMQLEANADTSVEEESFGPQPISRLEQCGINANDVKKLEEAGFHTVEAVAYAPKKELINIKGISEAKADKILAEAAKLVPMGFTTATEFHQRRSEIIQITTGSKELDKLLQGGIETGSITEMFGEFRTGKTQICHTLAVTCQLPIDRGGGEGKAMYIDTEGTFRPERLLAVAERYGLSGSDVLDNVAYARAFNTDHQTQLLYQASAMMVESRYALLIVDSATALYRTDYSGRGELSARQMHLARFLRMLLRLADEFGVAVVITNQVVAQVDGAAMFAADPKKPIGGNIIAHASTTRLYLRKGRGETRICKIYDSPCLPEAEAMFAINADGVGDAKD
detection in fraction pulled down by Mdc1–FHA domain (Mdc1–FHA domain): could not detect peptides

B6: RNF95: uncharacterized RING-finger domain protein (protein)
chain: MATSAPLRSLEEEVTCSICLDYLRDPVTIDCGHVFCRSCTTDVRPISGSRPVCPLCKKPFKKENIRPVWQLASLVENIERLKVDKGRQPGEVTREQQDAKLCERHREKLHYYCEDDGKLLCVMCRESREHRPHTAVLMEKAAQPHREKILNHLSTLRRDRDKIQGFQAKGEADILAALKKLQDQRQYIVAEFEQGHQFLREREEHLLEQLAKLEQELTEGREKFKSRGVGELARLALVISELEGKAQQPAAELMQDTRDFLNRYPRKKFWVGKPIARVVKKKTGEFSDKLLSLQRGLREFQGKLLRDLEYKTVSVTLDPQSASGYLQLSEDWKCVTYTSLYKSAYLHPQQFDCEPGVLGSKGFTWGKVYWEVEVEREGWSEDEEEGDEEEEGEEEEEEEEAGYGDGYDDWETDEDEESLGDEEEEEEEEEEEVLESCMVGVARDSVKRKGDLSLRPEDGVWALRLSSSGIWANTSPEAELFPALRPRRVGIALDYEGGTVTFTNAESQELIYTFTATFTRRLVPFLWLKWPGTRLLLRP
interaction with wild-type compared to T4A FHA domain (in words) [2]: significantly increased in the wild-type compared to T4A FHA domain expressing cells

B7: Mdc1 (1–800) R58A: FHA domain R58A mutant of Mdc1 (1–800) (protein, UniProt Q14676 1-800, looked up, variant R58A)
chain: MEDTQAIDWDVEEEEETEQSSESLRCNVEPVGRLHIFSGAHGPEKDFPLHLGKNVVGAMPDCSVALPFPSISKQHAEIEILAWDKAPILRDCGSLNGTQILRPPKVLSPGVSHRLRDQELILFADLLCQYHRLDVSLPFVSRGPLTVEETPRVQGETQPQRLLLAEDSEEEVDFLSERRMVKKSRTTSSSVIVPESDEEGHSPVLGGLGPPFAFNLNSDTDVEEGQQPATEEASSAARRGATVEAKQSEAEVVTEIQLEKDQPLVKERDNDTKVKRGAGNGVVPAGVILERSQPPGEDSDTDVDDDSRPPGRPAEVHLERAQPFGFIDSDTDAEEERIPATPVVIPMKKRKIFHGVGTRGPGAPGLAHLQESQAGSDTDVEEGKAPQAVPLEKSQASMVINSDTDDEEEVSAALTLAHLKESQPAIWNRDAEEDMPQRVVLLQRSQTTTERDSDTDVEEEELPVENREAVLKDHTKIRALVRAHSEKDQPPFGDSDDSVEADKSSPGIHLERSQASTTVDINTQVEKEVPPGSAIIHIKKHQVSVEGTNQTDVKAVGGPAKLLVVSLEEAWPLHGDCETDAEEGTSLTASVVADVRKSQLPAEGDAGAEWAAAVLKQERAHEVGAQGGPPVAQVEQDLPISRENLTDLVVDTDTLGESTQPQREGAQVPTGREREQHVGGTKDSEDNYGDSEDLDLQATQCFLENQGLEAVQSMEDEPTQAFMLTPPQELGPSHCSFQTTGTLDEPWEVLATQPFCLRESEDSETQPFDTHLEAYGPCLSPPRAIPGDQHPESPVHTEPM
interaction of Flag-tagged with Myc-tagged Mdc1 (1–800) (Myc-tagged Mdc1 (1–800)): significant reduction of the interaction

B8: Mdc1 (1–800) T4A: T4A mutant of Mdc1 (1–800) (protein, UniProt Q14676 1-800, looked up, variant T4A)
chain: B7 chain with T4A, A58R
interaction of Flag-tagged with Myc-tagged Mdc1 (1–800) (Myc-tagged Mdc1 (1–800)): significant reduction of the interaction

B9: Mdc1 (1–800) concomitant mutation of both the FHA domain and Thr-4: T4A/R58A mutant of Mdc1 (1–800) (protein, UniProt Q14676 1-800, looked up, variant T4A R58A)
chain: B7 chain with T4A
interaction of Flag-tagged with Myc-tagged Mdc1 (1–800) (Myc-tagged Mdc1 (1–800)): complete loss of binding
